In ChEMBL document CHEMBL1124058, “8-Aryl-and 8-cycloalkyl-1,3-dipropylxanthines: further potent and selective antagonists for A1-adenosine receptors” (J Med Chem, 1988):

Key:
[1] = target: T1, Adenosine receptor A1 (Rattus norvegicus) (UniProt P25099); assay: Antagonistic activity on N6-([3H]-phenylisopropyl)adenosine binding to rat brain membrane (Adenosine A1 receptor); format: tissue-based
T1 sequence (whole entry): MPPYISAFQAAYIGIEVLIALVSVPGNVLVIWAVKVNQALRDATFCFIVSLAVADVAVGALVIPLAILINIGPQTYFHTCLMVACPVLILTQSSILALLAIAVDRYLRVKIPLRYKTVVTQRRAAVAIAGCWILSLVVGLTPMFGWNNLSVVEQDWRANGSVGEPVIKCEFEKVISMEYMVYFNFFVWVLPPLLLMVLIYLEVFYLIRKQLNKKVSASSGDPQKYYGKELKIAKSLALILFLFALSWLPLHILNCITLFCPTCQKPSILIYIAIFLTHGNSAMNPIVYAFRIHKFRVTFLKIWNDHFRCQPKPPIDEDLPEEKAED

Adenosine A2 receptor = Adenosine A2 receptor (Homo sapiens, UniProt P29275+P29274); assay: Inhibition of 5'-(N-ethylcarbamoyl)adenosine-elicited stimulation of adenylate cyclase in human platelet membranes; format: cell membranes
[2] = target: Adenosine A2 receptor (Cavia porcellus); assay: Inhibition of stimulation of adenylate cyclase in guinea pig brain slices at A2 receptor (2-chloroadenosine-elicited accumulations of cyclic AMP)
[3] = Solubility in water at PH 7.4 in the presence of Tris.HCl buffer; format: physicochemical
In short: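 Aqueous solubility measured in Tris-HCl buffer, pH 7.4.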

[4] = target: T1, Adenosine receptor A1 (Rattus norvegicus); assay: Antagonistic activity against N6-([3H]-phenylisopropyl)adenosine binding to rat brain membrane (Adenosine A1 receptor); format: tissue-based
In short: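 Competition binding against 1 nM N6-([3H]phenylisopropyl)adenosine at A1 receptors in rat cerebral cortical membranes. A range of xanthine concentrations was tested in triplicate in at least two separate experiments. Values are means with 95% confidence limits.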

SMILES | Kb [1] | Kb (Adenosine A2 receptor) | IC50 [2] | solubility [3] | Kb [4]
CCCn1c(=O)c2nc(-c3ccc(OCC(=O)NCCN(C)C)cc3O)[nH]c2n(CCC)c1=O | 8.4 nM | 77 nM |  |  | 
CCCn1c(=O)c2[nH]c(-c3ccc(OC)cc3O)nc2n(CCC)c1=O | 4.6 nM | 180 nM | 980 nM | 18 µM | 
CCCn1c(=O)c2nc(CC3CCCCC3)[nH]c2n(CCC)c1=O | 39 nM | 2700 nM |  |  | 
CCCn1c(=O)c2nc(CC3CCCC3)[nH]c2n(CCC)c1=O |  | 1900 nM |  |  | 16 nM
CCCn1c(=O)c2nc(-c3ccc(OCC(=O)NCCc4ccc(O)cc4)cc3O)[nH]c2n(CCC)c1=O | 16 nM | 4400 nM |  |  | 
CCCn1c(=O)c2nc(C3CCCCC3)[nH]c2n(CCC)c1=O |  | 190 nM |  | 74 µM | 
CCCn1c(=O)c2[nH]c(-c3ccccc3)nc2n(CCC)c1=O |  |  |  | 18 µM | 
CCCn1c(=O)c2nc(-c3ccc(OCC(=O)NCCc4c[nH]cn4)cc3O)[nH]c2n(CCC)c1=O | 100 nM | 2400 nM |  |  | 
CCCn1c(=O)c2[nH]c(C3CCCC3)nc2n(CCC)c1=O [1,3-DIPROPYL-8-CYCLOPENTYLXANTHINE [DPCPX]] |  |  |  | 31 µM | 
CCCn1c(=O)c2nc(C3CCNCC3)[nH]c2n(CCC)c1=O | 620 nM | 6900 nM |  |  | 
CCCn1c(=O)c2nc(-c3ccc(C(=O)NCC(=O)OC)cc3)[nH]c2n(CCC)c1=O | 38 nM | 240 nM |  |  | 
CCCn1c(=O)c2nc(-c3ccc(OCC(=O)NCCN)cc3O)[nH]c2n(CCC)c1=O | 2.4 nM | 140 nM |  | 710 µM | 
CCCn1c(=O)c2[nH]c(-c3ccc(O)cc3O)nc2n(CCC)c1=O |  |  |  | 11 µM | 
CCCn1c(=O)c2nc(-c3ccc(OCC(=O)OCC)cc3O)[nH]c2n(CCC)c1=O | 31 nM | 3800 nM |  |  | 
CCCn1c(=O)c2[nH]c(-c3ccc(C(N)=O)cc3)nc2n(CCC)c1=O |  |  |  | 5 µM | 

Further lines, results first:

Kb [1] | Kb (Adenosine A2 receptor) | IC50 [2] | solubility [3] | Kb [4] | SMILES
12 nM | 54 nM | 72 nM |  |  | CCCn1c(=O)c2nc(-c3ccc(C(N)=O)cc3)[nH]c2n(CCC)c1=O
 |  |  | 1600 µM | 710 nM | CCCn1c(=O)c2nc[nH]c2n(CCC)c1=O
200 nM |  |  | 180 µM |  | CCCn1c(=O)c2nc(-c3ccc(C(=O)O)cc3)[nH]c2n(CCC)c1=O
37 nM | 2000 nM |  | 1100 µM |  | CCCn1c(=O)c2nc(-c3ccc(OCC(=O)O)cc3O)[nH]c2n(CCC)c1=O
2.5 nM |  |  |  |  | CCCn1c(=O)c2nc(-c3ccc(O)cc3O)[nH]c2n(CCC)c1=O
10 nM |  |  |  |  | CCCn1c(=O)c2nc(-c3ccccc3)[nH]c2n(CCC)c1=O
3.7 nM |  |  | 14 µM |  | CCCn1c(=O)c2nc(-c3ccc(OC)cc3)[nH]c2n(CCC)c1=O
3.5 nM |  |  |  |  | CCCn1c(=O)c2nc(-c3ccc(O)cc3)[nH]c2n(CCC)c1=O
600 nM | 3600 nM |  |  |  | CCCn1c(=O)c2nc(-c3cnccn3)[nH]c2n(CCC)c1=O
6.5 nM | 1200 nM |  | 5600 µM |  | CCCn1c(=O)c2nc(-c3ccc(OCC(N)=O)cc3O)[nH]c2n(CCC)c1=O
